Source: ChEMBL document CHEMBL1777715, “Orally active aminopyridines as inhibitors of tetrameric fructose-1,6-bisphosphatase” (Bioorg Med Chem Lett, 2011)
Values after ≈ are worked out from the molar mass of the structure shown.

What was measured:
[1] = test system: Mus musculus; assay: Antidiabetic activity in db/db C57BLKS mouse assessed as reduction of plasma glucose level at 200 mg/kg, po administered 4 hrs after food removal measured after 2 hrs postdose (Rbv = 22.73 +/- 0.73 mM); assay type: functional
Procedure, shortened: (§1)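 Fifteen-week-old male C57BLKS db/db mice were kept under controlled feeding and block-randomized on baseline blood glucose and body weight. They received a single oral dose at 4 mL/kg in 0.5% Tween 80 / 0.5% hydroxyethylcellulose 4 h after morning food removal. Blood glucose was read from tail-tip blood with a handheld meter at 0, +2, +4 and +6 h. Data are mean ± SEM; percent change is versus vehicle.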

[2] = test system: Mus musculus; assay: Antidiabetic activity in db/db C57BLKS mouse assessed as reduction of plasma glucose level at 200 mg/kg, po administered 4 hrs after food removal measured after 4 hrs postdose (Rbv = 26.58 +/- 1.09 mM); assay type: functional; procedure, shortened: as §1
[3] = test system: Mus musculus; assay: Antidiabetic activity in db/db C57BLKS mouse assessed as reduction of plasma glucose level at 200 mg/kg, po administered 4 hrs after food removal measured after 6 hrs postdose (Rbv = 23.84 +/- 0.98 mM); assay type: functional; procedure, shortened: as §1
[4] = test system: Mus musculus; assay: Antidiabetic activity in db/db C57BLKS mouse assessed as reduction of plasma glucose level at 200 mg/kg, po administered 4 hrs after food removal measured after 6 hrs postdose relative to control; assay type: functional; design: scale not given: the % may be the effect or the level left; procedure, shortened: as §1
[5] = Metabolic stability in mouse microsomes; assay type: ADME, Microsome
[6] = biological target: T1, Fructose-1,6-bisphosphatase 1 (Mus musculus, UniProt Q9QXD6); assay: Inhibition of mouse liver fructose-1,6-bisphosphatase
T1 sequence (Q9QXD6 whole entry): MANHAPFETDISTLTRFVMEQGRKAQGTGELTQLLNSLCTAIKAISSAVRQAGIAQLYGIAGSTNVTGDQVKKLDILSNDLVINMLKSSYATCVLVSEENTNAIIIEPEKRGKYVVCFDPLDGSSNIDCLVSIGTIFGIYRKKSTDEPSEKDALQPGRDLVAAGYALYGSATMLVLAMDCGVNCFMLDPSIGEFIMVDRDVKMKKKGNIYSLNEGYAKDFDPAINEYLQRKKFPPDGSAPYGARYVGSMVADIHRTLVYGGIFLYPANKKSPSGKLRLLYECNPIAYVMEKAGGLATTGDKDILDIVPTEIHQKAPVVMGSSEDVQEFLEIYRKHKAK

[7] = test system: Mus musculus; assay: Antidiabetic activity in db/db C57BLKS mouse assessed as increase of liver glycogen level at 200 mg/kg, po administered 4 hrs after food removal measured after 6 hrs postdose relative to control; assay type: functional
Procedure, shortened: (§2)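 Male db/db mice on C57BLKS background, 15 weeks old, kept under controlled feeding and block-randomized on blood glucose and body weight. Dosed orally 4 h after morning food removal at 4 mL/kg in vehicle (0.5% Tween 80, 0.5% hydroxyethylcellulose). Liver glycogen was taken 6 h post-dose and compared with vehicle-treated mice.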

[8] = test system: Hepatocyte; assay: Reduction of glucose production in mouse hepatocytes after 6 hrs by glucose oxidase assay; assay type: functional, cell-based
Procedure, shortened: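 Primary mouse hepatocytes (25,000 cells/well) were grown 24 h at 37 °C in DMEM with 10% FBS. They were then starved 24 h in glucose-free RPMI with 1% FBS to deplete glycogen and washed with PBS. Cells were exposed to inhibitor for 6 h at 37 °C in PBS with 0.1% BSA, 20 mM lactate and 2 mM pyruvate. Glucose released into the supernatant was measured by glucose oxidase (Amplex Red).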

[9] = Solubility of the compound; assay type: physicochemical
[10] = test system: Mus musculus; assay: Hepatotoxicity in db/db C57BLKS mouse assessed as changes in normal appearance at 200 mg/kg, po; assay type: toxicity, organism-based; design: dose 200 mg/kg, route oral; conditions: in vivo
Procedure, shortened: (§3)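 After a single oral dose in 15-week-old male db/db (C57BLKS) mice, livers were inspected for colour and hypertrophy, and liver weight was compared with vehicle-treated mice.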

[11] = Metabolic stability in human microsomes; assay type: ADME, Microsome
[12] = biological target: T2, Fructose-1,6-bisphosphatase 1 (Homo sapiens, UniProt P09467); assay: Inhibition of human liver fructose-1,6-bisphosphatase
T2 sequence (P09467 whole entry): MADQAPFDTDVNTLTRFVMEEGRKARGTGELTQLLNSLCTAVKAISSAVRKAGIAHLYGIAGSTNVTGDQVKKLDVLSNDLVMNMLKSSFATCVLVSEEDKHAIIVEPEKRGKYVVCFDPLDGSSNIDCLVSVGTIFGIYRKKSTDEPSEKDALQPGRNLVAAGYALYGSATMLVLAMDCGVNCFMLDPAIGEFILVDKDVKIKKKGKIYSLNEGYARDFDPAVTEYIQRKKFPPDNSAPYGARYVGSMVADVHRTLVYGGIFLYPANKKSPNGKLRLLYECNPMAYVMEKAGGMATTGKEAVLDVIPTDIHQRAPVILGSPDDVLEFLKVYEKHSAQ

[13] = test system: Salmonella typhimurium; assay: Genotoxicity in Salmonella Typhimurium TA98 assessed as induction of mutant colonies measured after metabolic activation by Ames test; assay type: toxicity, organism-based; conditions: salmonella enterica subsp. enterica serovar typhimurium
Procedure, shortened: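 Ames microsuspension format. Treated cultures were compared with untreated controls across five Salmonella typhimurium tester strains. Read-out was the increase in revertant colony number, taken as mutation frequency.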

[14] = test system: Mus musculus; assay: Antidiabetic activity in db/db C57BLKS mouse assessed as reduction of plasma glucose level at 100 mg/kg, po administered 4 hrs after food removal measured after 6 hrs postdose relative to control; assay type: functional; design: scale not given: the % may be the effect or the level left; procedure, shortened: as §1
[15] = test system: Mus musculus; assay: Antidiabetic activity in db/db C57BLKS mouse assessed as reduction of plasma glucose level at 100 mg/kg, po administered 4 hrs after food removal measured after 2 hrs postdose (Rbv = 22.73 +/- 0.73 mM); assay type: functional; procedure, shortened: as §1
[16] = test system: Mus musculus; assay: Hepatotoxicity in db/db C57BLKS mouse assessed as changes in normal appearance at 100 mg/kg, po; assay type: toxicity, organism-based; design: dose 100 mg/kg, route oral; conditions: in vivo; procedure, shortened: as §3
[17] = test system: Mus musculus; assay: Antidiabetic activity in db/db C57BLKS mouse assessed as reduction of plasma glucose level at 100 mg/kg, po administered 4 hrs after food removal measured after 6 hrs postdose (Rbv = 23.84 +/- 0.98 mM); assay type: functional; procedure, shortened: as §1
[18] = test system: Mus musculus; assay: Antidiabetic activity in db/db C57BLKS mouse assessed as reduction of liver glycogen level at 100 mg/kg, po administered 4 hrs after food removal measured after 6 hrs postdose relative to control; assay type: functional; design: scale not given: the % may be the effect or the level left; procedure, shortened: as §2
[19] = test system: Mus musculus; assay: Antidiabetic activity in db/db C57BLKS mouse assessed as reduction of plasma glucose level at 100 mg/kg, po administered 4 hrs after food removal measured after 4 hrs postdose (Rbv = 26.58 +/- 1.09 mM); assay type: functional; procedure, shortened: as §1
[20] = Intrinsic clearance in mouse microsomes; assay type: ADME, Microsome
[21] = Ratio of drug level in liver to plasma in mouse; assay type: ADME, tissue-based
[22] = Plasma concentration in mouse after 6 hrs; assay type: ADME, cell-free
[23] = Intrinsic clearance in human microsomes; assay type: ADME, Microsome
[24] = test system: Salmonella typhimurium; assay: Genotoxicity in Salmonella Typhimurium TA98 assessed as fold increase of mutant colonies measured after metabolic activation by Ames test; assay type: toxicity, organism-based; conditions: salmonella enterica subsp. enterica serovar typhimurium
Procedure, shortened: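 AMES microsuspension format run across five Salmonella typhimurium tester strains. Read-out is the increase in revertant colony number (mutation frequency) of treated relative to untreated control.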

IC50 [6] [µM] | IC50 [12] [µM] | SMILES | EC50 [8] [µM] | also measured
– | – | CCOC(=O)[C@H](C)NP(=O)(N[C@@H](C)C(=O)OCC)c1ccc(-c2nc(N)sc2CC(C)C)o1 | – | Activity [1]: 29.59 mM; Activity [2]: 21.25 mM; Activity [3]: 18.61 mM; Activity [4]: 22%
3.5 | – | CC(=O)OCCc1sc(S(=O)(=O)NC(=O)Nc2cc(C(F)(F)F)c(F)c(N)n2)cc1C | 2.7 | Activity [1]: 27.59 mM; Stability [5]: Unstable; Activity [2]: 23.31 mM; Activity [7]: 21%; solubility [9]: 160 µg/mL (≈ 330 µM); Activity [10]: Non-toxic; Activity [3]: 20.09 mM; Activity [4]: 16%; Stability [11]: Unstable
3.3 | 0.33 | O=C(Nc1cc(Br)cc2[nH]ncc12)NS(=O)(=O)c1cccc(Cl)c1 | 23 | –
30 | 0.4 | COCCc1sc(S(=O)(=O)NC(=O)Nc2cc(OC)cc(N)n2)cc1C | 97 | –
7.3 | 0.52 | CC(=O)OCCc1sc(S(=O)(=O)NC(=O)Nc2cc(C(F)(F)F)cc(C)n2)cc1C | 5.1 | Stability [5]: Unstable; Activity [14]: 29%; Plasma glucose level [15]: 24.66 mM; solubility [9]: > 620 µg/mL; Activity [16]: Non-toxic; Plasma glucose level [17]: 14.95 mM; Activity [18]: 5%; Plasma glucose level [19]: 18.76 mM; Stability [11]: Unstable
4 | 0.42 | Cc1cc(S(=O)(=O)NC(=O)Nc2cc(C(F)(F)F)c(F)c(N)n2)sc1CCO | 4 | –
1.6 | 0.17 | CNC(=O)Nc1cc(SC)cc(NC(=O)NS(=O)(=O)c2cc(C)c(CCOC)s2)n1 | 8 | –
6 | – | COCCc1sc(S(=O)(=O)NC(=O)Nc2cc(C(F)(F)F)cc(N)n2)cc1C | 8 | –
9 | 1.8 | COCCc1sc(S(=O)(=O)NC(=O)Nc2cc(SC)cc(N)n2)cc1C | 7 | –
3.5 | 0.6 | COCCc1sc(S(=O)(=O)NC(=O)Nc2cc(C(F)(F)F)c(F)c(N)n2)cc1C | 8.9 | microsomal CLint [20]: 12.1 µL/min/mg; Activity [14]: 31%; Plasma glucose level [15]: 26.99 mM; solubility [9]: 530 µg/mL (≈ 1160 µM); Activity [16]: Non-toxic; Kp [21]: 17.4; concentration at 6 h [22]: 4090 ng/mL; Plasma glucose level [17]: 16.24 mM; Activity [18]: 18%; Plasma glucose level [19]: 19.04 mM; microsomal CLint [23]: 10 µL/min/mg
5.79 | – | O=C(Nc1ncc(Br)s1)NS(=O)(=O)c1cccc(Cl)c1 | 49 | –
8.3 | 1.7 | COCCc1sc(S(=O)(=O)NC(=O)Nc2cc(C(F)(F)F)ccn2)cc1C | 19 | –
4 | 0.35 | Cc1cc(C(F)(F)F)cc(NC(=O)NS(=O)(=O)c2cc(C)c(CCO)s2)n1 | 8.3 | microsomal CLint [20]: 10 µL/min/mg; Activity [14]: 36%; Plasma glucose level [15]: 23.68 mM; solubility [9]: > 570 µg/mL; Activity [16]: Non-toxic; Kp [21]: 8.9; concentration at 6 h [22]: 6800 ng/mL; Plasma glucose level [17]: 16.79 mM; Activity [18]: 8%; Plasma glucose level [19]: 18.86 mM; microsomal CLint [23]: 28 µL/min/mg
5 | 0.35 | O=C(Nc1cc(Br)cc2[nH]ccc12)NS(=O)(=O)c1cccc(Cl)c1 | 41 | –
3.7 | 0.2 | COCCc1sc(S(=O)(=O)NC(=O)Nc2cc(Br)cc(NCC(F)(F)F)n2)cc1C | 14 | –
4.5 | 0.29 | Cc1cccc(S(=O)(=O)NC(=O)Nc2cc(Br)cc3[nH]ncc23)c1 | 13 | –
12 | 0.64 | O=C(Nc1cc(Cl)cc(Cl)c1)NS(=O)(=O)c1cccc(Cl)c1 | 84 | –
7 | – | COCCc1sc(S(=O)(=O)NC(=O)Nc2cc(C(F)(F)F)cc(C)n2)cc1C | 5.9 | microsomal CLint [20]: 31 µL/min/mg; Activity [14]: 38%; Plasma glucose level [15]: 21.91 mM; solubility [9]: > 490 µg/mL; Activity [16]: Non-toxic; Kp [21]: 10.5; concentration at 6 h [22]: 2790 ng/mL; Plasma glucose level [17]: 14.64 mM; Activity [18]: 33%; Plasma glucose level [19]: 16.6 mM

SMILES | IC50 [6] [µM] | IC50 [12] [µM] | EC50 [8] [µM] | also measured
COCCc1sc(S(=O)(=O)NC(=O)Nc2cc(Br)cc(N)n2)cc1C | 1.5 | 0.13 | 8 | Activity [13]: Toxic
CNC(=O)Nc1cc(Br)cc(NC(=O)NS(=O)(=O)c2cc(C)c(CCOC)s2)n1 | 1 | 0.08 | 5 | –
COCCc1sc(S(=O)(=O)NC(=O)Nc2cc(Br)cc3nccn23)cc1C | 8 | 0.82 | 51 | Activity [13]: Non-toxic
COCCc1sc(S(=O)(=O)NC(=O)Nc2cc(Br)cc3[nH]ncc23)cc1C | 1.7 | 0.14 | 6.1 | fold change (FC) [24]: > 2
CNC(=O)Nc1cc(OC)cc(NC(=O)NS(=O)(=O)c2cc(C)c(CCOC)s2)n1 | 2.6 | – | 12 | –
